# Molecular target: PvdQ acyl-homoserine lactone acylase (Pseudomonas aeruginosa LESB58)
# Experiment: PvdQ acylase enzyme activity blockers – biochemical, fluorescence, plate reader, dry powder samples, dose response (AID 623951)
# Details: purified PvdQ, 4-MU laurate hydrolysis
# Method in brief: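 Assay system: Purified Pseudomonas aeruginosa PvdQ acylase enzyme | Buffer or medium: Tris pH 8.0, NaCl, TCEP, Triton X-100 | Reagent: 4-methylumbelliferone laurate substrate at 0.8 mM final | Incubation: 30 min pre-incubation, 60 min reaction, RT | Detection: Fluorescence, ex 303–367 nm, em 440–460 nm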
row,AC50 [nM],Compound
1,1530,N#CC(c1cccc(C(F)(F)F)n1)c1ccccc1OC(F)(F)F (stereo unspecified)
2,831,N#CC(c1ccc(C(F)(F)F)c(Cl)n1)c1ccc(Cl)cc1Cl (stereo unspecified)
3,380,N#Cc1cccc(C(C#N)c2ccc(Cl)cc2Cl)n1 (stereo unspecified)
4,1340,N#Cc1cccc(C(C#N)c2ccccc2OC(F)(F)F)n1 (stereo unspecified)
5,258,N#CC(CC1CC1)c1ccc(Cl)cc1 (stereo unspecified)
6,118,CCCCC(C#N)c1ccc(Cl)cc1 (stereo unspecified)
7,43.4,N#CC(c1ccc(C(F)(F)F)cc1)c1cccc(C(F)(F)F)n1 (stereo unspecified)
8,140,N#Cc1cccc(C(C#N)c2ccc(Cl)cc2F)n1 (stereo unspecified)
9,5.76,N#CC(c1ccc(Cl)cc1)c1ncccc1Cl (stereo unspecified)
10,221,Cc1ccc(C(C#N)c2ccc(Cl)cc2)nc1C#N (stereo unspecified)
11,279,N#CC(c1ccc(Cl)cc1Cl)c1ncccc1Cl (stereo unspecified)
12,< 3,N#CC(c1cccc(C(F)(F)F)n1)c1ccc(Cl)cc1F (stereo unspecified)
13,99.4,CCCC(C#N)c1ccc(Cl)cc1 (stereo unspecified)
14,271,Cc1ccc(C(C#N)c2ccc(Cl)cc2)nc1 (stereo unspecified)
15,11.1,N#CC(c1ccc(Cl)cc1)c1cccc(C(F)(F)F)n1 (stereo unspecified)
16,2660,N#Cc1ccc(C(C#N)c2ccc(Cl)cc2)nc1 (stereo unspecified)
17,142,Cc1ccc(C(C#N)c2ccc(F)cc2)nc1C#N (stereo unspecified)
18,11.7,N#CC(c1ccc(F)cc1)c1cccc(C(F)(F)F)n1 (stereo unspecified)
19,240,COc1cccc(C(C#N)c2ccc(F)cc2)n1 (stereo unspecified)
20,1390,N#CC(c1ccc(C(F)(F)F)cc1)c1ccc(C(F)(F)F)c(Cl)n1 (stereo unspecified)

row,AC50 [nM],Compound
1,203,N#CC(c1cccc(Cl)n1)c1ccc(Cl)cc1Cl (stereo unspecified)
2,802,N#CC(c1ccc(C(F)(F)F)c(Cl)n1)c1ccc(Cl)cc1F (stereo unspecified)
3,20.2,CCCCC(C#N)c1ccc(F)cc1 (stereo unspecified)
4,1300,CCCCC(C#N)c1ccccc1OC(F)(F)F (stereo unspecified)
5,467,Cc1ccc(C(C#N)c2ccccc2OC(F)(F)F)nc1C#N (stereo unspecified)
6,457,CCCCC(C#N)c1ccc(Cl)cc1F (stereo unspecified)
7,287,N#CC(c1ccc(C(F)(F)F)cc1)c1cccc(Cl)n1 (stereo unspecified)
8,182,CCCCC(C#N)c1ccc(C(F)(F)F)cc1 (stereo unspecified)
9,2700,N#Cc1ccc(C(C#N)c2ccc(Cl)cc2Cl)nc1 (stereo unspecified)
10,546,N#CC(c1ccc(Cl)cc1)c1ccc(C(F)(F)F)cn1 (stereo unspecified)
11,62.8,N#CC(c1ccc(Cl)cc1)c1ccc(Cl)cn1 (stereo unspecified)
12,433,N#CC(c1ccc(C(F)(F)F)c(Cl)n1)c1ccccc1OC(F)(F)F (stereo unspecified)
13,5630,CC(C#N)(c1ccc(Cl)cc1)c1ccc(C(F)(F)F)cn1 (stereo unspecified)
14,138,Cc1cccc(C(C#N)c2ccc(Cl)cc2)n1 (stereo unspecified)
15,77,N#CC(c1cccc(Cl)n1)c1ccc(Cl)cc1F (stereo unspecified)
16,414,N#CC(c1ccc(Cl)cc1)c1ccc(C(F)(F)F)c(Cl)n1 (stereo unspecified)
17,138,N#Cc1cccc(C(C#N)c2ccc(Cl)cc2)n1 (stereo unspecified)
18,936,N#CC(c1cccc(Cl)n1)c1ccccc1OC(F)(F)F (stereo unspecified)
19,121,CC(C)CC(C#N)c1ccc(Cl)cc1 (stereo unspecified)
20,398,N#CC(c1ccc(F)cc1)c1ccc(C(F)(F)F)c(Cl)n1 (stereo unspecified)

row,Compound,AC50 [nM]
1,CCCCC(C#N)c1ccc(Cl)cc1Cl (stereo unspecified),75.6

# Reference: PubChem BioAssay AID623951 (Broad Institute, 2012)
